# Data: ChEMBL document CHEMBL1157638, “Fluorescent epigenetic small molecule induces expression of the tumor suppressor ras-association domain family 1A and inhibits human prostate xenograft” (J Med Chem, 2010)
# Active and inactive are the calls of the source. The rule behind the calls is not given here.
# What was measured:
# Malme-3M = test: Growth inhibition of human MALME-3M cells assessed as cell growth at 10 uM relative to untreated control; format: functional; conditions: read-out: Activity
# NCI-H460 = test: Growth inhibition of human NCI-H460 cells assessed as cell growth at 1 nM relative to untreated control; format: functional; conditions: read-out: Activity
# 786-0 = test: Growth inhibition of human 786-0 cells assessed as cell growth at 100 nM relative to untreated control; format: functional; conditions: read-out: Activity
# UO-31 = test: Growth inhibition of human UO31 cells; format: functional
# NCI-H522 [1] = test: Growth inhibition of human NCI-H522 cells assessed as cell growth at 10 nM relative to untreated control; format: functional; conditions: read-out: Activity
# MDA-MB-435 [2] = test: Growth inhibition of human MDA-MB-435 cells assessed as cell growth at 1 nM relative to untreated control; format: functional; conditions: read-out: Activity
# HCT-15 = test: Growth inhibition of human HCT15 cells assessed as cell growth at 1 nM relative to untreated control; format: functional; conditions: read-out: Activity
# In short: (§1)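 Run externally at the National Cancer Institute as a 59-cell-line panel screen, with concentrations up to 100 μM. Growth was scored relative to control, where negative growth or total cell kill was possible. Data are in the Supporting Information.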
# MOLT-4 = test: Growth inhibition of human MOLT4 cells assessed as cell growth at 10 nM relative to untreated control; format: functional; conditions: read-out: Activity
# OVCAR-8 = test: Growth inhibition of human OVCAR8 cells assessed as cell growth at 10 nM relative to untreated control; format: functional; conditions: read-out: Activity
# SNB-19 = test: Growth inhibition of human SNB19 cells; format: functional
# TK-10 = test: Growth inhibition of human TK10 cells assessed as cell growth at 1 nM relative to untreated control; format: functional; conditions: read-out: Activity
# A498 [3] = test: Growth inhibition of human A498 cells assessed as cell growth at 1 uM relative to untreated control; format: functional; conditions: read-out: Activity
# NCI-H322M = test: Growth inhibition of human NCI-H322M cells assessed as cell growth at 1 nM relative to untreated control; format: functional; conditions: read-out: Activity
# MDA-MB-231 = test: Growth inhibition of human MDA-MB-231 cells assessed as cell growth at 10 uM relative to untreated control; format: functional; conditions: read-out: Activity
# NCI-H522 [4] = test: Growth inhibition of human NCI-H522 cells assessed as cell growth at 1 nM relative to untreated control; format: functional; conditions: read-out: Activity
# HCT-116 [5] = test: Growth inhibition of human HCT116 cells assessed as cell growth at 100 nM relative to untreated control; format: functional; conditions: read-out: Activity; in short: as §1
# K562 = test: Growth inhibition of human K562 cells assessed as cell growth at 10 nM relative to untreated control; format: functional; conditions: read-out: Activity
# OVCAR-5 = test: Growth inhibition of human OVCAR5 cells assessed as cell growth at 1 nM relative to untreated control; format: functional; conditions: read-out: Activity
# BT-549 = test: Growth inhibition of human BT549 cells assessed as cell growth at 10 uM relative to untreated control; format: functional; conditions: read-out: Activity
# [6] = Growth inhibition of human Hs 578T cells assessed as cell growth at 1 nM relative to untreated control; format: functional; conditions: read-out: Activity
# PC-3 [7] = test: Growth inhibition of human PC3 cells assessed as cell growth at 1 uM relative to untreated control; format: functional; conditions: read-out: Activity
# SNB-75 = test: Growth inhibition of human SNB75 cells assessed as cell growth at 100 nM relative to untreated control; format: functional; conditions: read-out: Activity
# PC-3 [8] = test: Drug uptake in cytoplasm of human PC3 cells at 5 uM by confocal microscopy; format: ADME, cell-based; conditions: pc-3, 5 µM
# In short: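 PC-3 cells were plated overnight on fibronectin/[…]-coated slides and treated with 5 μM compound or DMSO for 1-6 h. Cells were PBS-washed, fixed in 4% formaldehyde, and stained with propidium iodide (nuclei) and anti-DNMT3a or anti-DNMT3b antibody. The compound was excited at 725 nm by multiphoton laser and imaged through a 500-550 nm filter by confocal microscopy.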
# HL-60(TB) = test: Growth inhibition of human HL-60(TB) cells assessed as cell growth at 10 nM relative to untreated control; format: functional; conditions: read-out: Activity
# A549 = test: Growth inhibition of human A549 cells assessed as cell growth at 10 uM relative to untreated control; format: functional; conditions: read-out: Activity
# COLO 205 [9] = test: Growth inhibition of human COLO205 cells assessed as cell growth at 100 nM relative to untreated control; format: functional; conditions: read-out: Activity; in short: as §1
# SW-620 = test: Growth inhibition of human SW620 cells; format: functional
# MCF7 = test: Growth inhibition of human MCF7 cells assessed as cell growth at 1 nM relative to untreated control; format: functional; conditions: read-out: Activity
# MDA-MB-435 [10] = test: Growth inhibition of human MDA-MB-435 cells; format: functional; conditions: read-out: LC50 (the source's name)
# PC-3 [11] = test: Decrease in DNA synthesis in human PC3 cells at 5 uM after 24 hrs by BrdU incorporation assay; format: functional, cell-based
# In short: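 PC-3 cells were seeded at 2 × 10⁴ cells/well and exposed to 5 μM compound or DMSO for 24 h. BrdU incorporation was read by chemiluminescent cell proliferation ELISA on a luminometer. Background without anti-BrdU-peroxidase was subtracted and values were normalized to untreated control. Values are mean ± SEM.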
# HCT-116 [12] = test: Growth inhibition of human HCT116 cells assessed as cell growth at 10 nM relative to untreated control; format: functional; conditions: read-out: Activity; in short: as §1
# A498 [13] = test: Growth inhibition of human A498 cells; format: functional
# [14] = target: DNA (cytosine-5)-methyltransferase 1 (Homo sapiens) (UniProt P26358); test: Inhibition of DNA methyltransferase activity in human PC3 cells at 2 uM after 3 days; format: cell-based; conditions: PC-3
# DNA (cytosine-5)-methyltransferase 1 (Homo sapiens), sequence (P26358 whole entry): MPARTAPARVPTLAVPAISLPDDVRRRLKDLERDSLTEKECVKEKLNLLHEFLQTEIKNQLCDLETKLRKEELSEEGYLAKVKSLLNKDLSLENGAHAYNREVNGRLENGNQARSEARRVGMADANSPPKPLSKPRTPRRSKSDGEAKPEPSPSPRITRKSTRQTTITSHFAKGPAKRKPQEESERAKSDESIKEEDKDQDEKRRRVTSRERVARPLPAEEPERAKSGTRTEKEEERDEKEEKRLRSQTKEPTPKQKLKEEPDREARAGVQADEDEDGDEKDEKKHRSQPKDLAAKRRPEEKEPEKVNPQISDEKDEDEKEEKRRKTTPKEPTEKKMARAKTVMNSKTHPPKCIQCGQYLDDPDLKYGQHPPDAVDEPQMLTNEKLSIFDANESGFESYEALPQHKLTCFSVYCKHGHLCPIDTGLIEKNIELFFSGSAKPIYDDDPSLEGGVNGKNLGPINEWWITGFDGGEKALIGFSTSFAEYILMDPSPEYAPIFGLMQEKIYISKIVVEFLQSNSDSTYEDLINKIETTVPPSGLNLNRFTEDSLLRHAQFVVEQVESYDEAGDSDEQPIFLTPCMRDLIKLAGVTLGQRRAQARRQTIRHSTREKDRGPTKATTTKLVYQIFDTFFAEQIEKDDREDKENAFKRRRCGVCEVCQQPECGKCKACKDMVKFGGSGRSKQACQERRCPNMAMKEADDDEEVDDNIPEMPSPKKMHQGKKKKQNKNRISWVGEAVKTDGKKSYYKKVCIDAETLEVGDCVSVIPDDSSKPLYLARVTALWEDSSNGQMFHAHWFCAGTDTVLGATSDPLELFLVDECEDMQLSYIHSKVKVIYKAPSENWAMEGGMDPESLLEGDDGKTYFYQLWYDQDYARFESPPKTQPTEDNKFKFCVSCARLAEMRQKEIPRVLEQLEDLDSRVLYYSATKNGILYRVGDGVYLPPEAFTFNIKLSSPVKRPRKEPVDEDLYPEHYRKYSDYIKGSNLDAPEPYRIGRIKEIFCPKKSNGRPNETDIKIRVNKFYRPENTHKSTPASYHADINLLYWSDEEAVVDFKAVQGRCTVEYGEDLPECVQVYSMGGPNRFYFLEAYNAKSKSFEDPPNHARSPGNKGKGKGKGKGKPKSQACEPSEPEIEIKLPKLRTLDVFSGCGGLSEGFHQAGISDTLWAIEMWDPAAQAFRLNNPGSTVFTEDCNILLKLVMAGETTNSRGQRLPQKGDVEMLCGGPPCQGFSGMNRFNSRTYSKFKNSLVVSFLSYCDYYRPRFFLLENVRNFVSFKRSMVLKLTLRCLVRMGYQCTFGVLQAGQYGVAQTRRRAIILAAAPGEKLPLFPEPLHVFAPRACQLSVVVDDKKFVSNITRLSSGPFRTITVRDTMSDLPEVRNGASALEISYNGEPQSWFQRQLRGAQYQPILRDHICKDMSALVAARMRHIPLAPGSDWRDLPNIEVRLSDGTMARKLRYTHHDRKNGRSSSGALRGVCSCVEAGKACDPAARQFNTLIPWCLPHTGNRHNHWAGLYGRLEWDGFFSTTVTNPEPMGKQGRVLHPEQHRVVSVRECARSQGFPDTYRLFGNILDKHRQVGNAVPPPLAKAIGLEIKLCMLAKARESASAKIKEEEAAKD
# In short: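 PC-3 cells in complete growth medium treated 3 days with compound, then harvested. Nuclear extracts prepared by kit protocol, and DNMT activity measured with a commercial DNMT activity kit against untreated cells. Mean of three independent experiments ± SEM.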
# OVCAR-3 = test: Growth inhibition of human OVCAR-3 cells; format: functional; conditions: read-out: LC50 (the source's name)
# PC-3 [15] = test: Growth inhibition of human PC3 cells assessed as cell growth at 100 nM relative to untreated control; format: functional; conditions: read-out: Activity
# U-251 = test: Growth inhibition of human U251 cells assessed as cell growth at 10 uM relative to untreated control; format: functional; conditions: read-out: Activity
# SK-MEL-28 = test: Growth inhibition of human SK-MEL-28 cells assessed as cell growth at 10 nM relative to untreated control; format: functional; conditions: read-out: Activity
# MDA-MB-435 [16] = test: Growth inhibition of human MDA-MB-435 cells assessed as cell growth at 10 uM relative to untreated control; format: functional; conditions: read-out: Activity
# KM12 = test: Growth inhibition of human KM12 cells assessed as cell growth at 1 uM relative to untreated control; format: functional; conditions: read-out: Activity
# T47D = test: Growth inhibition of human T47D cells assessed as cell growth at 1 uM relative to untreated control; format: functional; conditions: read-out: Activity
# COLO 205 [17] = test: Growth inhibition of human COLO205 cells assessed as cell growth at 10 uM relative to untreated control; format: functional; conditions: read-out: Activity; in short: as §1
# RXF 393 = test: Growth inhibition of human RXF393 cells assessed as cell growth at 10 uM relative to untreated control; format: functional; conditions: read-out: Activity
# NCI-H522 [18] = test: Growth inhibition of human NCI-H522 cells assessed as cell growth at 1 uM relative to untreated control; format: functional; conditions: read-out: Activity
# [19] = read-out: LC50 (the source's name)
structure (smiles),measurement,setting,value
COc1ccc2c(c1)[nH]c1c(C)c(OS(=O)(=O)c3cccc4c(N(C)C)cccc34)ccc12,growth at 10 µM,Malme-3M,12%
same,growth at 0.001 µM,NCI-H460,102%
same,growth at 0.1 µM,786-0,105%
same,GI50,UO-31,13.6 µM
same,TGI,UO-31,> 100 µM
same,CC50,UO-31; [19],> 100 µM
same,growth at 0.01 µM,NCI-H522 [1],101%
same,growth at 0.001 µM,MDA-MB-435 [2],100%
same,growth at 0.001 µM,HCT-15,98%
same,growth at 0.01 µM,MOLT-4,97%
same,growth at 0.01 µM,OVCAR-8,103%
same,GI50,SNB-19,7.88 µM
same,TGI,SNB-19,> 100 µM
same,CC50,SNB-19; [19],> 100 µM
same,growth at 0.001 µM,TK-10,97%
same,growth at 1 µM,A498 [3],15%
same,growth at 0.001 µM,NCI-H322M,98%
same,growth at 10 µM,MDA-MB-231,40%
same,growth at 0.001 µM,NCI-H522 [4],109%
same,growth at 0.1 µM,HCT-116 [5],94%
same,growth at 0.01 µM,K562,98%
same,growth at 0.001 µM,OVCAR-5,107%
same,growth at 10 µM,BT-549,13%
same,growth at 0.001 µM,[6],105%
same,growth at 1 µM,PC-3 [7],18%
same,growth at 0.1 µM,SNB-75,99%
same,Drug uptake,PC-3 [8],Active
same,growth at 0.01 µM,HL-60(TB),83%
same,growth at 10 µM,A549,12%
same,growth at 0.1 µM,COLO 205 [9],95%
same,GI50,SW-620,4.32 µM
same,TGI,SW-620,> 100 µM
same,CC50,SW-620; [19],> 100 µM
same,growth at 0.001 µM,MCF7,95%
same,CC50,MDA-MB-435 [10],> 100 µM
same,Activity,PC-3 [11],Active
same,growth at 0.01 µM,HCT-116 [12],106%
same,GI50,A498 [13],22.4 µM
same,TGI,A498 [13],60.2 µM
same,CC50,A498 [13]; [19],> 100 µM
same,Activity,[14],Active
same,CC50,OVCAR-3,> 100 µM
same,growth at 0.1 µM,PC-3 [15],96%
same,growth at 10 µM,U-251,14%
same,growth at 0.01 µM,SK-MEL-28,87%
same,growth at 10 µM,MDA-MB-435 [16],-1%
same,growth at 1 µM,KM12,21%
same,growth at 1 µM,T47D,15%
same,growth at 10 µM,COLO 205 [17],1%
same,growth at 10 µM,RXF 393,-32%
same,growth at 1 µM,NCI-H522 [18],50%
